Measurements taken from ChEMBL document CHEMBL4513216, “Probing the Open Global Health Chemical Diversity Library for Multistage-Active Starting Points for Next-Generation Antimalarials” (ACS Infect Dis, 2020).

test: Toxicity liver stage against HepG2, at 10uM; assay type: cell-based; set-up: test concentration 10 uM, cell line HepG2-A16-CD81EGFP; conditions: human, HepG2-A16-CD81EGFP cells; read-out: INHIBITION
Outline: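 Uninfected HepG2-A16-CD81EGFP cells, 3 × 10^3 per well, 1536-well, plated on prespotted compound at 10 μM final, parasite-free screening media added to match infected plates; puromycin 10 μM positive, DMSO 0.5% negative; run in parallel with 48 h PbLuc assay at 37 °C, 5% CO2; viability by CellTiter-Glo luminescence, normalized to controls.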

| SMILES | cytotoxicity at 10 µM |
| --- | --- |
| Cc1nnc(N2C[C@H]3OCC[C@H]3[C@H](C(=O)NCC3CC3)C2)s1 | 2.03% |
| Cc1nc([C@@H]2C[C@@H]3CCN(C(=O)c4ccsc4)C[C@H]3O2)no1 | -8.44% |
| Cc1nn(C)c2c(N(C)Cc3cccs3)nc(C3CC3)nc12 | -126% |
| CC(C)(NC(=O)c1cnc(C(C)(C)C)s1)C(N)=O | -4.04% |
| CCc1nc(C)c(C(=O)NCC2COc3cc(OC)ccc3C2)o1 (stereo unspecified) | 54.6% |
| CN(C)Cc1nn(C)c2c1CCN(C(=O)c1cccnc1)C2 | 6.24% |
| COc1ccc(C[C@H]2CN(C3CCOCC3)CC[C@H]2OCC2CC2)cc1 | -6.57% |
| OC(CN1CCCCCCC1)c1ccc(F)cc1 (stereo unspecified) | -10.4% |
| O=C(CCCn1cncn1)N1CCC2(CCCNC2=O)C1 (stereo unspecified) | -3.89% |
| O=C(CCNC(=O)c1ccoc1)NCc1ccccc1F | 1.76% |
| O=C(c1cnoc1)N1CCC[C@]2(C[C@@H](Oc3ccccn3)CO2)C1 | -5.96% |
| Cc1cc(O)c(OCC(=O)Nc2nc3c(s2)CCCC3)cn1 | 12.8% |
| Cc1nn(C)cc1C(=O)N1CCC(CSc2ccccc2)C1 (stereo unspecified) | 2.84% |
| COCCC(=O)N1CCC2(COCc3cnc(N4CCOCC4)nc32)C1 (stereo unspecified) | 2.21% |
| O=C(CCn1ccc2cc(Br)ccc21)NCc1ccc(C(=O)O)cc1 | -11.8% |
| Cn1ccnc1CN(CCCO)C1CCCc2ccccc21 (stereo unspecified) | -6.91% |
| CN1CCCCc2c1nc1c(c2N)CCCC1 | -0.675% |
| Cc1cnc(NC(C)Cc2cnccn2)nc1N(C)C (stereo unspecified) | 0.342% |
| CC(O)C(=O)N1CCC(c2[nH]ncc2-c2ccccc2)CC1 (stereo unspecified) | -2% |
| CNS(=O)(=O)c1ccc(C(=O)Nc2ccc3c(c2)C(=O)NC3)cc1 | -8.04% |
| OC1CCN(c2ccnc(NCCc3ccccc3Cl)n2)CC1 | 16.5% |
| Cc1ccc(CN2CCc3onc(C(=O)Nc4cccnc4)c3C2)o1 | 5.15% |
| CC(C)n1ccc(C(=O)N2CCCC(n3cncn3)C2)n1 (stereo unspecified) | -0.312% |

| SMILES | cytotoxicity at 10 µM |
| --- | --- |
| Cc1ccc2nc(CN(C)Cc3[nH]nc4c3CCC4)[nH]c2c1C | 2.74% |
| CN(C)Cc1cnn(-c2ccccc2C(=O)NCCC2CCCN2C)c1 (stereo unspecified) | 8.18% |
| CCc1nc(C2CCCN(C(=O)c3ccc(F)cc3)C2)no1 (stereo unspecified) | -40.5% |
| CCOc1ccc(NC(C)=O)cc1S(=O)(=O)Nc1cc(C)on1 | -4.13% |
| Cc1nn(C)c(C)c1C1COCCN1C(=O)NC1CC1 (stereo unspecified) | 3.21% |
| CNCc1n[nH]c(=O)n1-c1cccc(Cl)c1Cl | 0.396% |
| Cc1nc(CSCCC(=O)NCC(=O)NC(C)C)cs1 | -2.03% |
| FC(F)(F)c1ccnc(N2CCCCCC2)c1 | 3.02% |
| COc1ccc(CC(=O)NC2CCN(CC(F)F)CC2)cc1OC | -8.48% |
| Cc1ccc(C(=O)N2CCN(Cc3ccc(C#N)cc3)CC2)n1C | -9.65% |
| Cc1cc(NCC(=O)N(C)C(C)c2cccs2)c(C(N)=O)cc1F (stereo unspecified) | -0.99% |
| O=C(c1[nH]nc2c1CCCC2)N1CCC(OCCN2CCCCC2)C1 (stereo unspecified) | -4.52% |
| CCC1=N[C@@]2(CC[C@@H]3CN(C(=O)NCc4ccccc4)C[C@@H]32)C(=O)N1 | -10.3% |
| O=C(CNC(=O)c1c[nH]c2ccccc12)NCCCn1ccnc1 | -11.1% |
| N#Cc1ccc(NCc2cc3n(n2)CCCN(C(=O)C2CCC2)C3)nc1 | -127% |
| CNC(=O)[C@H]1CO[C@H]2CCN(c3ncc(F)cn3)C[C@H]2C1 | -0.0253% |
| O=C1NC[C@H]2CN(Cc3ccccn3)CCN12 | -2.4% |
| COCCN(Cc1ccccc1)C(=O)c1csc(-c2nnc[nH]2)n1 | 4.9% |
| CN(C)c1ncc(I)c(C2CCCN2C)n1 (stereo unspecified) | 3.7% |
| CCCNC(=O)CCNC1CSCCc2ccccc21 (stereo unspecified) | -0.421% |
| O=S(=O)(c1ccc2c(c1)CCC2)N1CCCC(Cn2cncn2)C1 (stereo unspecified) | 4.19% |
| CNc1cc(C(=O)NCCC2=CSC3=NCCCN23)ccn1 | 8.71% |
| CN(c1ncccc1C#N)C1CCN(CCc2ccncc2)CC1 | 28.7% |

| SMILES | cytotoxicity at 10 µM |
| --- | --- |
| CCSc1cc(C(=O)N(C(C)C)C2CC2)ccn1 | 6.27% |
| O=C(c1ccc(C2CCCN2)s1)N1CCN(C(=O)N2CCOCC2)CC1 (stereo unspecified) | 0.106% |
| CN(Cc1ccsc1)C(=O)c1cc(S(=O)(=O)N(C)C)ccc1Cl | 15% |
| Cn1cc(Br)cc1C(=O)NCC(C)(O)c1ccsc1 (stereo unspecified) | -49% |
| Cc1c(Cl)c(CN2CCCC2Cn2cncn2)nc2ccccc12 (stereo unspecified) | -13.3% |
| N#Cc1cnc(N2CCC3(CC2)OCCO3)nc1N | 3.51% |
| CC(C)C(NC(=O)NCCNc1ccccn1)c1cccs1 (stereo unspecified) | -8.13% |
| Cc1nc2cc(O)nn2c(C)c1CCC(=O)N(C)Cc1ccccc1 | -141% |
| COc1cccc(OCc2cc(C(=O)NC[C@H]3CCCN3)n[nH]2)c1 | -4.9% |
| CN(C)c1ncc(-c2c(-c3ccccc3)ncn2C(CO)C(=O)O)cn1 (stereo unspecified) | 0.471% |
| CN(C)CCCNC(=O)c1ccc(Cl)cc1Cl | -21% |
| Cc1ccc(CN2CCCn3c(nc(Cn4ccnc4)cc3=O)C2)o1 | 5.89% |
| O=C(CC1CCCO1)NCCCC(=O)Nc1ccc(Cl)cc1 (stereo unspecified) | 2.91% |
| CN1CCN(S(=O)(=O)c2cccc(S(=O)(=O)C3CCS(=O)(=O)C3)c2)CC1 (stereo unspecified) | 6.29% |
| COc1cccc(CN2CC(O)CN(C(=O)C3CC3)CC2=O)c1OC (stereo unspecified) | -11.3% |
| CN1C(=O)C2(CCN(Cc3cccnc3)CC2)c2cccc(F)c21 | 6.77% |
| CC(=O)Nc1ccc2nn(C(C)C)cc2c1 | -145% |
| CCN(CC(=O)NC)C(=O)c1sc(Cc2ccccc2)nc1C | -6.37% |
| Cc1cc(S(=O)(=O)N2CCCc3cc(F)c(F)cc32)sc1C(=O)O | -11.9% |
| Cc1nc(Oc2ccccc2Cl)sc1C(=O)O | -11.9% |
| Cn1nnc2c1C(COCC1CC1)CN(C(=O)[C@H]1CCCO1)C2 (stereo partly specified) | -8.01% |
| CCSc1ncc(CN2CCN(c3ccc(C#N)cc3)C(=O)C2)cn1 | -2.54% |
| Cc1cnn(C2CCCN(C(=O)c3ccn(C)c(=O)c3)C2)c1 (stereo unspecified) | 4.55% |

| SMILES | cytotoxicity at 10 µM |
| --- | --- |
| CC(C#N)CNC(=O)Nc1ccc(-c2ccc[nH]2)cc1 (stereo unspecified) | 1.2% |
| CCN1CCOC(CNCc2c(Cl)nc3ccccn23)C1 (stereo unspecified) | 0.174% |
| CC(Oc1ccccc1)C(=O)N1CCCN(Cc2cscn2)CC1 (stereo unspecified) | -3.92% |
| CC1c2ncc(Cn3cncn3)n2CCN1C(=O)c1ccccn1 (stereo unspecified) | -0.785% |
| COCCN1CCC2(CC1)CC(NC(=O)COC)c1ccccc1O2 (stereo unspecified) | -8.43% |
| CCc1nc(NC2CC(=O)N(CC3CCCCC3)C2)ncc1C (stereo unspecified) | -4.55% |
| COCC[C@]1(O)CCN(Cc2nc(C)c(C)s2)C[C@H]1C | 2.14% |
| Cc1occc1C(=O)N1CCn2cnc(COCC3CC3)c2C1 | -6.4% |
| CC(SCC(=O)N(C)CC(=O)NC1CC1)c1ccc(F)c(F)c1 (stereo unspecified) | -0.369% |
| CCS(=O)(=O)N1CCc2ccc(NC(=O)NC3CCCCC3)cc21 | -4.56% |
| Cc1noc(C)c1CNS(=O)(=O)N(C)Cc1ccc(Cl)cc1 | 11.2% |
| O=C1NCC(C(=O)NCc2ccccc2CN2CCOCC2)N1 (stereo unspecified) | 3.64% |
| COc1ccc(NC2(C(=O)N3CCn4cncc4C3)CCCC2)cc1 | 7.42% |
| Cc1cc(C)nc(N2CCC(Cn3cc(C(N)=O)cn3)CC2)n1 | 3.65% |
| CC(C)c1nnc(NC(=O)N2CCCC2c2ccncc2)s1 (stereo unspecified) | 5.6% |
| CC(C)(N)c1cn(C2CCN(c3ncccc3Cl)CC2)nn1 | -48% |
| Fc1ccc(CC2CCN(Cc3cscn3)CC2)cc1 | -7.27% |
| CC(=O)N[C@@H]1CN(C(=O)c2cccc(C)c2)C[C@H]1O | -2.48% |
| Cc1nnn2c1COCC(CNC(=O)c1ccc[nH]1)C2 (stereo unspecified) | 2.7% |
| Cc1nc2c(c(NC3CCN(Cc4ccccc4)CC3)n1)CCNCC2 | -6.74% |
| COC(=O)CCC(=O)N1CCc2[nH]nc(-c3ccc4c(c3)OCO4)c2C1 | -8.28% |
| CN1CCN2CCN(C(=O)c3cnn4cc(CCO)cnc34)CC2C1 (stereo unspecified) | 7.04% |
| CCn1nnc2cc(C(=O)N3CCCC3Cn3cc(C)cn3)ccc21 (stereo unspecified) | -9.8% |

| SMILES | cytotoxicity at 10 µM |
| --- | --- |
| c1ccc(-c2nccc(N3CCc4c(ncn4C4CC4)C3)n2)cc1 | 7.22% |
| Cc1ccccc1CN1CCC2(CCCN2C(=O)C(C)C)CC1 | 11.7% |
| Cc1ccc2nc(CN(C)Cc3ccc(C)o3)cc(=O)n2c1 | -3.02% |
| CS(=O)(=O)N1Cc2nc(C(=O)NCc3ccccc3)oc2C1 | -3.46% |
| Cc1cc(C)n(CCN2CCC(N(C)Cc3noc(C4CC4)n3)C2)n1 (stereo unspecified) | -2.92% |
| CN(C)c1cc(C(=O)N2CCN(c3cnccn3)CC2)ccn1 | -7.64% |
| COc1ccc(COCC(=O)N2CCC(c3nncn3C)CC2)cc1 | 4.9% |
| COc1ccc(CCC(=O)Nc2ccc3ncn(C)c(=O)c3c2)cc1 | 6.44% |
| CC(C)S(=O)(=O)NC(=O)CC(c1ccccc1)C(F)(F)F (stereo unspecified) | -43.9% |
| Cc1oncc1C(=O)N1C[C@H](OCc2ccccn2)[C@H]2OCCC[C@H]21 | -0.385% |
| Cc1nccn1CCC(=O)N1CCCN(CCCc2ccccc2)CC1 | -13.6% |
| Cc1ccc(NCc2cn3c(n2)CN(Cc2ccc(C)o2)CC3)nn1 | 8.19% |
| CO[C@H]1CN(C(=O)OC(C)(C)C)CC1NCc1ccn(C)c1 (stereo partly specified) | -45.9% |
| CCn1ncc2c1C(COC)CN(Cc1ccsc1)C2 (stereo unspecified) | -7.47% |
| Cc1cc(N2CCC(n3cc(CN4CCC[C@@H]4CO)nn3)CC2)ccn1 | 4.9% |
| O=C1COC2(CCN(C(=O)c3ccoc3)CC2)CN1Cc1ccccn1 | -1.11% |
| CN(C)S(=O)(=O)N1CC[C@]2(O)CCN(CCc3cccc(F)c3)C[C@@H]2C1 | -3.38% |
| Cn1nccc1C(=O)N1C[C@@H]2CN(S(C)(=O)=O)CCO[C@@H]2C1 | 9.61% |
| Cc1cc(C)n(CCC(=O)N2CCC(c3nc(C)no3)CC2)n1 | 23.3% |
